# Screening results (PubChem BioAssay)
# Shown are actives, neighbours in structure and some others; about 2.3% of the full set was active somewhere.
# Apaf1 inhib: inhibitors of human Apaf-1 apoptosome; AID 489030; inhibition, % at 20 µM; 0.71% of 330,000 active; O14727; reconstituted apoptosome caspase-3 activity, DEVD-Rh110 fluorescence; active = inhibition of at least 40% at 20 µM
#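 Assay system: Apoptosome proteins | Medium: pH 7.5 Hepes buffer with CHAPS, BSA, DTT | Also added: Cytochrome c and DEVD-Rh110 substrate | Times: 30 min plus 50 min, RT | Detection: Rhodamine 110 fluorescence at Ex 480/Em 540 nm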
# TDP2 absorb: TDP2 (human) inhibition, absorbance primary screen | inhibition, % at 12.8 µM | 0.34% of 370,000 active | recombinant TDP2, T5PNP hydrolysis, p-nitrophenol absorbance 415 nm;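 active = inhibition above the mean of all tested compounds plus 3 SD, set per campaign, cut at about 25% in these data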
#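 Assay system: Recombinant human TDP2 | Quantity: 120 nM TDP2 per well | Incubation: 2 h at 37 °C | Signal: Epi absorbance | Evaluation: Percent inhibition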
# PAFAH1B2 FP inh: PAFAH1B2 (human) inhibition. recombinant PAFAH1B2, FP-rhodamine activity probe, fluorescence polarization. inhibition, % at 3.39 µM. 1.2% of 340,000 active. AID 492953. P68402;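 active = inhibition above the mean of all tested compounds plus 3 SD, cut at about 24% in these data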
# Target sequence (P68402 whole entry, looked up): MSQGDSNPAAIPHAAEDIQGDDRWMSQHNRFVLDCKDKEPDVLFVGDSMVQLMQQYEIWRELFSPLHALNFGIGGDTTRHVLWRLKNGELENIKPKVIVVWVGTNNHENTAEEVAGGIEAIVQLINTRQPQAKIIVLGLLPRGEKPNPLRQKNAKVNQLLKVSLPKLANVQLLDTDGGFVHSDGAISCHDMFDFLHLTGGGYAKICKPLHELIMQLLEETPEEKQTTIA
# PAFAH1B3 inh: PAFAH1B3 (human) inhibition | recombinant PAFAH1B3, FP-rhodamine probe, fluorescence polarization | Q15102 | inhibition, % at 3.39 µM | AID 492972 | 0.28% of 340,000 active;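 active = inhibition above the screen-wide average of all tested compounds plus 3 SD, cut at about 25% in these data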
# Target sequence (Q15102 whole entry, looked up): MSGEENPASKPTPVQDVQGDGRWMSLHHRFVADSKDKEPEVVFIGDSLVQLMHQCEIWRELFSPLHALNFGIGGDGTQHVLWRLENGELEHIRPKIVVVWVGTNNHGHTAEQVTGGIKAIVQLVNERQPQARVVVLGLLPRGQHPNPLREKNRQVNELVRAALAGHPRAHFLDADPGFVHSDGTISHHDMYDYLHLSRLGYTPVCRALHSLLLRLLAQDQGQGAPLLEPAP
# PAFAH2 inh: PAFAH2 (human) inhibition; Q99487; recombinant PAFAH2, FP-rhodamine activity probe, fluorescence polarization; inhibition, % at 3.39 µM; 0.99% of 340,000 active; AID 492956;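 active = inhibition above the mean over all tested compounds plus 3 SD, cut at about 30% in these data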;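 note: inhibitors block probe labeling of enzyme so polarization drops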
# Hits are given with their value; i = inactive; nt = no result shown.
SMILES,Apaf1 inhib,TDP2 absorb,PAFAH1B2 FP inh,PAFAH1B3 inh,PAFAH2 inh
O=[N+]([O-])c1ccc(N2CCN(S(=O)(=O)c3ccccc3)CC2)c2cccnc12,i,i,i,i,i
O=C(/C=C(\Nc1cc(Cl)c(Cl)c(Cl)c1)c1ccccc1)c1ccccc1,nt,i,nt,nt,nt
O=C(O)c1ccc(CSCc2ccccc2Cl)o1,i,i,30,i,i
COc1ccc2nc(-c3ccccc3)cc(OC)c2c1,i,i,i,i,i
COc1ccc2c(c1)CCCN2C(=O)C1CCCN(S(=O)(=O)c2ccc(Br)s2)C1 (stereo not drawn),nt,i,nt,nt,nt
COc1ccc(C(=O)OCC(=O)NC(=O)NC2CCCC2)c(OC)c1,i,i,i,i,i
N#CC1(NC(=O)COC(=O)C2=COCCO2)CCCCC1,i,i,i,32,92
COc1ccc(NC(=O)NNC(=O)c2cc3ccccc3cc2O)cc1,i,i,i,i,i
O=C(O)c1ccc(CNC(=O)C23CC4CC(CC(C4)C2)C3)cc1,i,i,29.0,i,i
CCc1ccc(Nc2n[n+](-c3ccccc3)c(-c3c(Cl)cccc3Cl)s2)cc1,44,i,i,i,i
CCCCC[C@@H]1C=C(C(=O)O)[C@H](c2ccc(F)cc2)N1S(=O)(=O)c1ccc(C)cc1,i,i,25,i,i
O=C(NNS(=O)(=O)c1ccc(Cl)cc1)c1cc(-c2ccccc2)nc2ccccc12,i,i,60,i,i
COC(=O)C1CN(C2CCCC2)CCS(=O)(=O)N1Cc1cn(Cc2ccc(Cl)cc2)nn1 (stereo not drawn),nt,i,nt,nt,nt
CC(=O)Nc1nonc1NC(C)=O,i,i,i,i,i
COc1ccc(/C(N)=N/OC(=O)CSc2ccc(C)cc2)cc1OC,i,i,63.5,i,i
COc1cc2c(c(OC)c1OC)C1(CCCCC1)CC2NCC=C(C)C (stereo not drawn),nt,i,nt,nt,nt
O=S1(=O)c2c(cccc2N2CC[C@@H](O)C2)O[C@H]2CCN1C2,nt,i,nt,nt,nt
Cc1sc2ncnc(N(C)Cc3cccs3)c2c1C,i,i,i,i,i
Cc1[nH]n(-c2ccccc2)c(=O)c1C(c1ccccc1[N+](=O)[O-])C(C#N)C#N (stereo not drawn),i,74.9,i,i,i
O=C(OCc1cn(Cc2ccc(F)cc2)nn1)N1CCOCC1,nt,i,nt,nt,nt
CCCCCCCCCCS(=O)(=O)N/N=C/c1ccc([N+](=O)[O-])cc1,i,i,30,i,i
CN(C(=O)COC(=O)c1cc([N+](=O)[O-])ccc1N1CCCC1)C1CCS(=O)(=O)C1 (stereo not drawn),i,i,i,i,i
Cc1[nH]c2ccc(C(=O)OCC(=O)NC3(C#N)CCCCC3)cc2c1C,i,i,i,i,86
COc1cccc(=O)c2c(C)n(-c3cc(C)cc(C)c3)c(C)c12,i,i,i,i,58.8
CC(C)(C)c1ccc(C(=O)NCCC(=O)N2CCN(c3ncccn3)CC2)cc1,i,i,30,i,i
SMILES,Apaf1 inhib,TDP2 absorb,PAFAH1B2 FP inh,PAFAH1B3 inh,PAFAH2 inh
CCCCCCSc1nc(O)c(C2OC(=O)c3c2ccc(OC)c3OC)c(=O)n1-c1ccccc1 (stereo not drawn),i,i,i,i,37
CCCCn1c(N)c(N(CC(C)C)C(=O)CN2C(=O)c3ccccc3C2=O)c(=O)[nH]c1=O,i,i,i,i,i
O=C(CSc1nc2ccccc2s1)Nc1cc(S(=O)(=O)N2CCOCC2)ccc1O,i,i,87,i,84
Cc1nc2cc(N=NC3=C(O)CCCC3=O)ccc2s1,i,i,i,i,i
O=C(O)/C=C/C(=O)NC1CCCCC1,i,i,i,i,i
N#Cc1c(Nc2ccccc2)sc(C(=O)C2CC2)c1N,i,i,28,i,i
CN(C)C(=O)NC1CCCCCCCCCCC1,i,i,36,i,i
Cc1ccc(CN2CCCCC(NC(=O)c3ccc(COc4ccccc4)cc3)C2=O)cc1 (stereo not drawn),nt,i,nt,nt,nt
Cc1ccc(NC(=S)NNC(=O)CSc2nc3sc4c(c3c(=O)n2-c2ccccc2)CCCC4)cc1,nt,i,nt,nt,nt
COC(=O)C[C@@H]1CC[C@H]2[C@H](COc3ccc(NC(=O)Nc4ccc(Cl)cc4)cc3C(=O)N2C)O1,nt,i,nt,nt,nt
O=C(CCSc1ccc(Cl)cc1)N1CCCCCC1,i,i,66,i,i
COC(=O)[C@]12C[C@H](CC(=O)NCc3ccc(C)o3)C(=O)N(Cc3ccc4c(c3)OCO4)C1=C[C@H](C(C)(C)C)O[C@@H]2C,nt,i,nt,nt,nt
CCN(C(=S)NCCOC)c1cccc2ccccc12,i,i,i,i,i
Cc1nc(Nc2cnc(/C=C/c3cc(C(=O)Nc4cccc(C(F)(F)F)c4)ccc3C)cn2)cc(N2CCNCC2)n1,75,nt,nt,nt,nt
CCN(CC(=O)NCc1cccs1)C(=O)C1CC(=O)N(c2ccc(OC)cc2OC)C1 (stereo not drawn),51.4,i,i,i,i
COC(=O)[C@]12C[C@H](CC(=O)NCCCCc3ccccc3)C(=O)N(Cc3ccccc3)C1=C[C@H](C(C)C)O[C@@H]2C1CC1,nt,i,nt,nt,nt
COC(=O)[C@]12C[C@H](CC(=O)NCCCN3CCCC3=O)C(=O)N(Cc3cccc4ccccc34)C1=C[C@H](C(C)(C)C)O[C@@H]2C,nt,i,nt,nt,nt
CCNC(=O)n1nccc1C(C)Oc1ccc(Cl)cc1 (stereo not drawn),i,i,58,i,i
C#CCOCCOCCOCCNc1nc(N2CCN(C(=O)CCCCCCCCCCNC(=O)[C@H](CO)n3cc(CCCSC)nn3)CC2)nc(N2CCN(C(=O)CCCCCCCCCCNC(=O)[C@H](CO)n3cc(CCCSC)nn3)CC2)n1,i,i,i,i,i
O=C(COc1ccc(Cl)cc1)NNC(=O)C(=O)N1CCCCC1,i,i,31,i,i
Cc1ccc(S(=O)(=O)Nc2nc3ccccc3nc2NCc2ccco2)cc1,i,i,30,26,34
COc1ccc2oc(=O)c(-c3csc(Nc4cccc(O)c4)n3)cc2c1,i,i,40,29,i
O=C(O)C1C2C=CC3(CN(c4cccc(C(F)(F)F)c4)C(=O)C13)O2 (stereo not drawn),i,i,25,i,i
COc1ccc2nc3cc(Cl)ccc3c(Nc3cc(CN4CCCC4)c(O)c(CN4CCCC4)c3)c2n1,62,i,nt,nt,nt
